Assay results taken from ChEMBL document CHEMBL2346534, “Design, synthesis and in vitro anti-proliferative activity of 4,6-quinazolinediamines as potent EGFR-TK inhibitors” (Eur J Med Chem, 2013).

Tests used:
[1] = tested on: LOX IMVI; assay: Cytotoxicity against human LOXIMVI cells after 48 hrs by SRB assay; format: functional
Method in brief: (§1)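 NCI 60-panel five-dose screen. Cells in RPMI 1640 with 5% FBS and 2 mM L-glutamine, plated at 5000–40,000 cells/well by doubling time, preincubated 24 h at 37 °C/5% CO2. Drug from DMSO stock added at 0.01, 0.1, 1, 10 and 100 µM, then 48 h. TCA fixation, SRB stain, absorbance at 515 nm, time-zero plates included. GI50 = 50% reduction in net protein increase versus control.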

[2] = tested on: RPMI-8226; assay: Cytotoxicity against human RPMI8226 cells after 48 hrs by SRB assay; format: functional; conditions: RPMI-8226, 48 h
Method in brief: (§2)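 NCI 60-panel five-dose screen. Cells in RPMI 1640 with 5% FBS and 2 mM L-glutamine are plated at 5000–40,000 cells/well by doubling time and preincubated 24 h at 37 °C in 5% CO2. Drug in DMSO is tested at 0.01, 0.1, 1, 10 and 100 μM for 48 h. Cells are TCA-fixed, stained with SRB and read at 515 nm. GI50 is the concentration giving 50% reduction in net protein increase relative to time-zero and control plates.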

[3] = tested on: NCI-H226; assay: Cytotoxicity against human NCI-H226 cells after 48 hrs by SRB assay; format: functional; conditions: NCI-H226, 48 h; method in brief: as §2
[4] = tested on: Malme-3M; assay: Cytotoxicity against human MALME-3M cells after 48 hrs by SRB assay; format: functional; method in brief: as §1
[5] = tested on: HCC 2998; assay: Cytotoxicity against human HCC2998 cells after 48 hrs by SRB assay; format: functional; conditions: HCC 2998, 48 h; method in brief: as §1
[6] = tested on: NCI-H522; assay: Cytotoxicity against human NCI-H522 cells after 48 hrs by SRB assay; format: functional; conditions: NCI-H522, 48 h; method in brief: as §2
[7] = tested on: ACHN; assay: Cytotoxicity against human ACHN cells after 48 hrs by SRB assay; format: functional; method in brief: as §1
[8] = tested on: CCRF-CEM; assay: Cytotoxicity against human CCRF-CEM cells after 48 hrs by SRB assay; format: functional; method in brief: as §1
[9] = tested on: COLO 205; assay: Cytotoxicity against human COLO205 cells after 48 hrs by SRB assay; format: functional; conditions: COLO 205, 48 h; method in brief: as §1
[10] = tested on: MDA-MB-435; assay: Cytotoxicity against human MDA-MB-435 cells after 48 hrs by SRB assay; format: functional; conditions: MDA-MB-435, 48 h; method in brief: as §1
[11] = Cytotoxicity against human NCI-ADR-RES cells after 48 hrs by SRB assay; format: functional; method in brief: as §2
[12] = tested on: SN12C; assay: Cytotoxicity against human SN12C cells after 48 hrs by SRB assay; format: functional; method in brief: as §2
[13] = tested on: OVCAR-5; assay: Cytotoxicity against human OVCAR5 cells after 48 hrs by SRB assay; format: functional; conditions: OVCAR-5, 48 h; method in brief: as §2
[14] = tested on: OVCAR-3; assay: Cytotoxicity against human OVCAR3 cells after 48 hrs by SRB assay; format: functional; conditions: OVCAR-3, 48 h; method in brief: as §2
[15] = tested on: HOP-62; assay: Cytotoxicity against human HOP62 cells after 48 hrs by SRB assay; format: functional; conditions: HOP-62, 48 h; method in brief: as §1
[16] = tested on: SK-MEL-5; assay: Cytotoxicity against human SK-MEL-5 cells after 48 hrs by SRB assay; format: functional; conditions: SK-MEL-5, 48 h; method in brief: as §2
[17] = tested on: SNB-19; assay: Cytotoxicity against human SNB19 cells after 48 hrs by SRB assay; format: functional; conditions: SNB-19, 48 h; method in brief: as §2
[18] = tested on: Hs-578T; assay: Cytotoxicity against human Hs578T cells after 48 hrs by SRB assay; format: functional; method in brief: as §1
[19] = tested on: UO-31; assay: Cytotoxicity against human UO31 cells after 48 hrs by SRB assay; format: functional; conditions: UO-31, 48 h
Method in brief: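 NCI 60 five-dose screen. Cells in RPMI 1640 with 5% FBS and 2 mM L-glutamine, plated at 5000–40,000 cells/well by doubling time, pre-incubated 24 h at 37 °C, 5% CO2. Time-zero plates TCA-fixed at drug addition. Final concentrations 0.01, 0.1, 1, 10 and 100 µM (DMSO stock), 48 h exposure. TCA fixation, 0.4% SRB stain, absorbance 515 nm. GI50 from [(Ti−Tz)/(C−Tz)]×100 = 50.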

[20] = tested on: SK-OV-3; assay: Cytotoxicity against human SKOV3 cells after 48 hrs by SRB assay; format: functional; conditions: SK-OV-3, 48 h; method in brief: as §2
[21] = tested on: SF-295; assay: Cytotoxicity against human SF295 cells after 48 hrs by SRB assay; format: functional; conditions: SF-295, 48 h; method in brief: as §2
[22] = tested on: SK-MEL-28; assay: Cytotoxicity against human SK-MEL-28 cells after 48 hrs by SRB assay; format: functional; conditions: SK-MEL-28, 48 h; method in brief: as §2
[23] = tested on: MCF7; assay: Cytotoxicity against human MCF7 cells after 48 hrs by SRB assay; format: functional; conditions: MCF7, 48 h; method in brief: as §1
[24] = tested on: OVCAR-4; assay: Cytotoxicity against human OVCAR4 cells after 48 hrs by SRB assay; format: functional; conditions: OVCAR-4, 48 h; method in brief: as §2
[25] = tested on: HCT-15; assay: Cytotoxicity against human HCT15 cells after 48 hrs by SRB assay; format: functional; conditions: HCT-15, 48 h; method in brief: as §1
[26] = target: Epidermal growth factor receptor (Homo sapiens, UniProt P00533); assay: Inhibition of EGFR tyrosine kinase (unknown origin) using poly (Glu,Tyr) as substrate after 30 mins by ADP-GloTM assay
[27] = tested on: SK-MEL-2; assay: Cytotoxicity against human SK-MEL-2 cells after 48 hrs by SRB assay; format: functional; conditions: SK-MEL-2, 48 h; method in brief: as §2
[28] = read-out: LC50 (the source's name)

Epidermal growth factor receptor, sequence (P00533 whole entry): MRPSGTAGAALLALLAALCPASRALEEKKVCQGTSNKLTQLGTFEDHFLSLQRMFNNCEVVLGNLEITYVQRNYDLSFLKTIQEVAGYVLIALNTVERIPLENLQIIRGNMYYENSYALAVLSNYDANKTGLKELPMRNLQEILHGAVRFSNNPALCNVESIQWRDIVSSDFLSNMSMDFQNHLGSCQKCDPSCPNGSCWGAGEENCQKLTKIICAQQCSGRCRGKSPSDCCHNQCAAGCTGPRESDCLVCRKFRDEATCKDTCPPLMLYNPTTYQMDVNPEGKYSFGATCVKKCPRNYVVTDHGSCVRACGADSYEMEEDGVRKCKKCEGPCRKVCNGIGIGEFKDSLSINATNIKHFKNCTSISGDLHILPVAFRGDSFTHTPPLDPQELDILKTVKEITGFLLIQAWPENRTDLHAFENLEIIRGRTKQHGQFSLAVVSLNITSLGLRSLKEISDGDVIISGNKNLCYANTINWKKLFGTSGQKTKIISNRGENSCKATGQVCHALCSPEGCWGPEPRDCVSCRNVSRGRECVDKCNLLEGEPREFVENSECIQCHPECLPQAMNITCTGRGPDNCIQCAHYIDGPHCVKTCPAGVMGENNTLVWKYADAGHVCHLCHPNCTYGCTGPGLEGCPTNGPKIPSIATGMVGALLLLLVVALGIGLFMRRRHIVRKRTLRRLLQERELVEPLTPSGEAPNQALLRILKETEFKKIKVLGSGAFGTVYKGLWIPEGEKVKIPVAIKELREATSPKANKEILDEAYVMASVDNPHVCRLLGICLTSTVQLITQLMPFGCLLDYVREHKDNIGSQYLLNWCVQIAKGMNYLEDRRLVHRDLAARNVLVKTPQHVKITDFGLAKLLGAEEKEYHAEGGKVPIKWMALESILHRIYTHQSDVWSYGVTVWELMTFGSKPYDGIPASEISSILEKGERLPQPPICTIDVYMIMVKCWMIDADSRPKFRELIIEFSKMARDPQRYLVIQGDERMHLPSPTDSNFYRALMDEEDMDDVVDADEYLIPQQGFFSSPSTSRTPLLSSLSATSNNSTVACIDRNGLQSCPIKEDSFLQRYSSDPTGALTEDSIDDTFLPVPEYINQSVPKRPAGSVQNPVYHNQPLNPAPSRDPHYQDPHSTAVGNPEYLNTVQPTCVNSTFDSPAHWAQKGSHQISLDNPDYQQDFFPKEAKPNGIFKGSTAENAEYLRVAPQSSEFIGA

## NC(=O)Nc1ccc2ncnc(Nc3ccc(Cl)cc3)c2c1
[1]
  GI50: 19.3 µM
  TGI: 68.7 µM
[1]; [28]
  CC50: > 100 µM
[2]
  GI50: 20.5 µM
  TGI: 78.9 µM
[2]; [28]
  CC50: > 100 µM
[3]
  GI50: 22.3 µM
  TGI: > 100 µM
[3]; [28]
  CC50: > 100 µM
[4]
  GI50: 22 µM
  TGI: 60.7 µM
[4]; [28]
  CC50: > 100 µM
[5]
  GI50: 37.6 µM
  TGI: > 100 µM
[5]; [28]
  CC50: > 100 µM
[6]
  GI50: 2.4 µM
  TGI: 20.9 µM
[6]; [28]
  CC50: > 100 µM
[7]
  GI50: 1.47 µM
  TGI: 35.8 µM
[7]; [28]
  CC50: > 100 µM
[8]
  GI50: 16.4 µM
  TGI: > 100 µM
[8]; [28]
  CC50: > 100 µM
[9]
  GI50: 27.5 µM
  TGI: > 100 µM
[9]; [28]
  CC50: > 100 µM
[10]
  GI50: 16.9 µM
  TGI: 47.6 µM
[10]; [28]
  CC50: > 100 µM
[11]
  GI50: 19.5 µM
  TGI: > 100 µM
[11]; [28]
  CC50: > 100 µM
[12]
  GI50: 11.1 µM
  TGI: 50 µM
[12]; [28]
  CC50: > 100 µM
[13]
  GI50: 15.2 µM
  TGI: 90.3 µM
[13]; [28]
  CC50: > 100 µM
[14]
  GI50: 8.36 µM
  TGI: 69.5 µM
[14]; [28]
  CC50: > 100 µM
[15]
  GI50: 21.1 µM
  TGI: 84.4 µM
[15]; [28]
  CC50: > 100 µM
[16]
  GI50: 13.5 µM
  TGI: 30.7 µM
[16]; [28]
  CC50: 70.1 µM
[17]
  GI50: 9.02 µM
  TGI: > 100 µM
[17]; [28]
  CC50: > 100 µM
[18]
  GI50: 14.8 µM
  TGI: 55.9 µM
[18]; [28]
  CC50: > 100 µM
[19]
  GI50: 4.22 µM
  TGI: 43 µM
[19]; [28]
  CC50: > 100 µM
[20]
  GI50: 3.52 µM
  TGI: 20.5 µM
[20]; [28]
  CC50: > 100 µM
[21]
  GI50: 14.8 µM
  TGI: 45.5 µM
[21]; [28]
  CC50: > 100 µM
[22]
  GI50: 26.7 µM
  TGI: > 100 µM
[22]; [28]
  CC50: > 100 µM
[23]
  GI50: 26.2 µM
  TGI: > 100 µM
[23]; [28]
  CC50: > 100 µM
[24]
  GI50: 9.14 µM
  TGI: > 100 µM
[24]; [28]
  CC50: > 100 µM
[25]
  GI50: 17.8 µM
  TGI: > 100 µM
[25]; [28]
  CC50: > 100 µM
[26]
  IC50: 0.061 µM
[27]
  GI50: 15.1 µM
  TGI: 42.7 µM
[27]; [28]
  CC50: > 100 µM
